# Measurements taken from ChEMBL document CHEMBL1152772, “Orally bioavailable antagonists of inhibitor of apoptosis proteins based on an azabicyclooctane scaffold” (J Med Chem, 2009).
# Activity calls are given as the source filed them.
# Assays:
# [1] = target: E3 ubiquitin-protein ligase XIAP (Homo sapiens, UniProt P98170); assay: Binding affinity to XIAP-BIR3 domain by fluorescence polarization competitive assay
# [2] = Binding affinity to MLXBIR3SG domain by fluorescence polarization competitive assay
# [3] = system: MDA-MB-231; assay: Cytotoxicity against human MDA-MB-231 cells assessed as cell viability after 3 to 4 days
# [4] = system: HMEC; assay: Induction of apoptosis in HMEC cells assessed as caspase 3/7 activation after 3 to 24 hrs; conditions: Homo sapiens
# [5] = system: Mus musculus; assay: Toxicity in mouse bearing human MDA-MB-231 cells assessed as change in body weight at 50 mg/kg/day, po; format: organism-based; set-up: route oral; conditions: in vivo
# Summary of the method: (§1)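 Female 8-week-old C.B-17 SCID.bg mice inoculated subcutaneously in the upper right flank with 1 × 10⁷ GFP-expressing MDA-MB-231-X1.1 cells. Once-daily oral gavage of vehicle or compound at 50 (mg/kg)/day began at tumors of ~200 mm³ (~1.5 weeks after inoculation), n = 14 per group. Caliper tumor volume V = 0.5ab². Progression defined as a 6-fold volume increase from day 0; body weight monitored.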
# [6] = Half life in mouse at 25 mg/kg, po; format: ADME, organism-based; set-up: dose 25 mg/kg, route oral; conditions: in vivo
# [7] = system: MDA-MB-231; assay: Induction of cIAP1 degradation in human MDA-MB-231 cells after 1 hr by Western blot; format: functional, cell-based
# Summary of the method: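 MDA-MB-231 cells treated 1 h with a range of compound concentrations. Western blot probed with goat anti-c-IAP1, with mouse monoclonal anti-β-tubulin as loading control.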
# [8] = system: BT-549; assay: Induction of apoptosis in human BT549 cells assessed as caspase 3/7 activation after 3 to 24 hrs
# [9] = system: MDA-MB-231; assay: Induction of apoptosis in human MDA-MB-231 cells assessed as caspase 3/7 activation after 3 to 24 hrs
# [10] = Cmax in mouse at 25 mg/kg, po; format: ADME, organism-based; set-up: dose 25 mg/kg, route oral; conditions: in vivo
# [11] = system: MDA-MB-231; assay: Antitumor activity against human MDA-MB-231 cells xenografted in mouse assessed as increase in median time for tumor progression at 50 mg/kg/day, po; format: functional, organism-based; summary of the method: as §1
# [12] = AUC in mouse at 25 mg/kg, po; format: ADME, organism-based; set-up: dose 25 mg/kg, route oral; conditions: plasma
# [13] = system: HMEC; assay: Cytotoxicity against HMEC cells assessed as cell viability after 3 to 4 days; conditions: Homo sapiens
# Chain of E3 ubiquitin-protein ligase XIAP (P98170 whole entry, the tested form may be a part): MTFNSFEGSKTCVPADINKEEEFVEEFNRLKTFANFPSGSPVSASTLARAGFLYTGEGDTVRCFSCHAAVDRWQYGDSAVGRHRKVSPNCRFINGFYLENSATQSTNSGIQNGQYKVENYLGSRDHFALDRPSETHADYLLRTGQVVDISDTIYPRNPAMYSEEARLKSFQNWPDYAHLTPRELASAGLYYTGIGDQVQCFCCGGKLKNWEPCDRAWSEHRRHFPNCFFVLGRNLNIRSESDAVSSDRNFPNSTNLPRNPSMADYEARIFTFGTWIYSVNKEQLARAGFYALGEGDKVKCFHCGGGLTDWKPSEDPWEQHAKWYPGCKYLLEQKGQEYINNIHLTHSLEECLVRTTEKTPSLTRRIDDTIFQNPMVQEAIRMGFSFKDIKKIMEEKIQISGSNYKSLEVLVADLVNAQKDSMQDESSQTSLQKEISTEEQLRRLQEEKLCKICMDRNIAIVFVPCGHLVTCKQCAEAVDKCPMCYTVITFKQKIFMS
Ki [1] [nM],Ki [2] [nM],EC50 [4] [nM],EC50 [8] [nM],EC50 [9] [nM],SMILES,EC50 [3] [nM],EC50 [13] [nM],further results
1300,1500,,,,CN[C@@H](C)C(=O)N[C@H](C(=O)N1CC[C@H]2CC[C@H](NC(=O)C3COc4ccccc43)[C@H]21)C(C)(C)C (some centres undefined),,,
3000,290,,,,CN[C@@H](C)C(=O)N[C@H](C(=O)N1CCC[C@H]1CNC(=O)C(c1ccccc1)c1ccccc1)C(C)(C)C,,,
,,> 10000,470,490,CN[C@@H](C)C(=O)N[C@H](C(=O)N1CC[C@H]2CC[C@H](NC(=O)c3cccc4ccccc34)[C@H]21)C(C)(C)C,980,> 10000,Activity [5]: Non-toxic; half-life [6]: 1.3 h; Activity [7]: Active; Cmax [10]: 3.6 µM; Activity [11]: Active; AUC [12]: 5 µM·h
1600,780,,,,CN[C@@H](C)C(=O)N[C@H](C(=O)N1CCC[C@H]1CNC(=O)c1cccc2ccccc12)C(C)(C)C,,,
110,110,,,,CN[C@@H](C)C(=O)N[C@H](C(=O)N1CC[C@H]2CC[C@H](NC(=O)c3c(OC)ccc4ccccc34)[C@H]21)C(C)(C)C,,,
,,> 10000,1810,3590,CN[C@@H](C)C(=O)N[C@H](C(=O)N1CC[C@H]2CC[C@H](NC(=O)C(c3ccccc3)c3ccccc3)[C@H]21)C(C)(C)C,9640,> 10000,half-life [6]: 1.5 h; Cmax [10]: 5 µM; AUC [12]: 16 µM·h
1500,1900,,,,CN[C@@H](C)C(=O)N[C@H](C(=O)N1CC[C@H]2CC[C@H](NC(=O)N3CCc4ccccc43)[C@H]21)C(C)(C)C,,,
,,> 10000,190,1320,CN[C@@H](C)C(=O)N[C@H](C(=O)N1CC[C@H]2CC[C@H](NC(=O)c3ccc4ccccc4c3)[C@H]21)C(C)(C)C,3290,> 10000,
640,440,,,,CN[C@@H](C)C(=O)N[C@H](C(=O)N1CC[C@H]2CC[C@H](NC(=O)c3coc4ccccc34)[C@H]21)C(C)(C)C,,,
190,63,> 10000,1450,1580,CN[C@@H](C)C(=O)N[C@H](C(=O)N1CC[C@H]2CC[C@H](NC(=O)c3ccc(C)c4ccccc34)[C@H]21)C(C)(C)C,3120,> 10000,
,,> 10000,4070,4450,CN[C@@H](C)C(=O)N[C@H](C(=O)N1CC[C@H]2CC[C@H](NC(=O)c3ccc(F)c4ccccc34)[C@H]21)C(C)(C)C,10200,> 10000,
160,110,,,,CN[C@@H](C)C(=O)N[C@H](C(=O)N1CC[C@H]2CC[C@H](NC(=O)c3csc4ccccc34)[C@H]21)C(C)(C)C,,,
1800,1300,,,,CN[C@@H](C)C(=O)N[C@H](C(=O)N1CC[C@H]2CC[C@H](NC(=O)c3ccc4c(c3)OCO4)[C@H]21)C(C)(C)C,,,
1500,260,,,,CN[C@@H](C)C(=O)N[C@H](C(=O)N1CC[C@H]2CC[C@H](NC(=O)c3ccc4[nH]nnc4c3)[C@H]21)C(C)(C)C,,,
